Results taken from ChEMBL document CHEMBL3351723, “New derivatives of lupane triterpenoids disturb breast cancer mitochondria and induce cell death” (Bioorg Med Chem, 2014).
The source made the active and inactive calls. The calls are words filed in the database; no cut-off is given here.

How the values were obtained:
Format in all cases: functional
Liver microsome [1] = test: Effect on mitochondrial transmembrane potential in Wistar Han rat liver mitochondria energized with succinate assessed as ADP depolarization at 0.667 ug/mg of protein (reference value: 23.9 +/- 3.3 mV)
Liver microsome [2] = test: Effect on mitochondrial transmembrane potential in Wistar Han rat liver mitochondria energized with succinate assessed as time duration of lag phase at 0.667 ug/mg of protein Rvb = 46.7 +/- 3.9 sec)
Procedure, shortened: (§1)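 Isolated male Wistar rat liver mitochondria (1.5 mg protein) in 125 mM sucrose, 65 mM KCl, 5 mM KH2PO4, 2.5 mM MgCl2, 5 mM HEPES pH 7.4, 30°C, with 3 μM TPP+. Compound added for 1 min, then 10 mM succinate plus 3 μM rotenone. State 3 started with ADP (83.3 nmol/mg protein). ΔΨ read with a TPP+-selective electrode and calculated by the Kamo equation without binding correction.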

Liver microsome [3] = test: Effect on mitochondrial transmembrane potential in Wistar Han rat liver mitochondria energized with succinate assessed as ADP depolarization at 1.333 ug/mg of protein (reference value: 34.6 +/- 1.9 mV)
Liver microsome [4] = test: Effect on mitochondrial transmembrane potential in Wistar Han rat liver mitochondria energized with succinate assessed as mitochondrial transmembrane electropotential at 0.06 ug/mg of protein (reference value: 220.6 +/- 2.5 mV)
Liver microsome [5] = test: Effect on mitochondrial transmembrane potential in Wistar Han rat liver mitochondria energized with succinate assessed as ADP depolarization at 0.067 ug/mg of protein (reference value: 34.6 +/- 1.9 mV)
Liver microsome [6] = test: Reduction in ADP-induced mitochondrial transmembrane electropotential in Wistar Han rat liver mitochondria energized with succinate at >0.3 ug/mg of protein
Liver microsome [7] = test: Effect on mitochondrial transmembrane potential in Wistar Han rat liver mitochondria energized with succinate assessed as ADP depolarization at 0.133 ug/mg of protein (reference value: 34.6 +/- 1.9 mV)
Liver microsome [8] = test: Effect on mitochondrial transmembrane potential in Wistar Han rat liver mitochondria energized with succinate assessed as ADP depolarization at 1.333 ug/mg of protein (reference value: 34.7 +/- 1.4 mV)
Liver microsome [9] = test: Effect on mitochondrial transmembrane potential in Wistar Han rat liver mitochondria energized with succinate assessed as ADP depolarization at 0.067 ug/mg of protein (reference value: 34.7 +/- 1.4 mV)
Liver microsome [10] = test: Effect on mitochondrial transmembrane potential in Wistar Han rat liver mitochondria energized with succinate assessed as mitochondrial transmembrane electropotential at 0.06 ug/mg of protein (reference value: 216.0 +/- 7.4 mV)
Liver microsome [11] = test: Effect on mitochondrial transmembrane potential in Wistar Han rat liver mitochondria energized with succinate assessed as ADP depolarization at 0.133 ug/mg of protein (reference value: 25.3 +/- 2.1 mV)
Hs-578T = test: Cytotoxicity against human Hs578T cells assessed as decrease in live cells at 1 ug/ml for 24 to 48 hrs by flow cytometry
Procedure, shortened: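 Hs578T seeded at 2.5×10^4 cells/ml, exposed to 1 μg/ml or DMSO for 24 and 48 h. Cells trypsinized and resuspended in HEPES-buffered saline with 15 mM glucose. Stained 15 min at 37°C with 1 μM ethidium homodimer and 0.1 μM calcein-AM. Green (calcein) and red (ethidium homodimer) signals read by flow cytometry. Mean ± SEM, 6 experiments.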

Liver microsome [12] = test: Effect on mitochondrial transmembrane potential in Wistar Han rat liver mitochondria energized with succinate assessed as mitochondrial transmembrane electropotential at 0.133 ug/mg of protein (reference value: 204.2 +/- 5.6 mV)
Liver microsome [13] = test: Effect on mitochondrial transmembrane potential in Wistar Han rat liver mitochondria energized with succinate assessed as time duration of lag phase at 1.333 ug/mg of protein (reference value: 33.0 +/- 4.6 sec); procedure, shortened: as §1

## C=C(C)[C@@H]1CC[C@]2(COC(=O)C(CC)[n+]3ccc(N(C)C)cc3)CC[C@]3(C)[C@H](CC[C@@H]4[C@@]5(C)CC[C@H](OC(=O)C(CC)[n+]6ccc(N(C)C)cc6)C(C)(C)[C@@H]5CC[C@]43C)[C@@H]12 (some centres undefined)
Liver microsome [1]
  Activity: 23 mV

## C=C(C)[C@@H]1CC[C@]2(COC(=O)C[N+](C)(C)C(C)C)CC[C@]3(C)[C@H](CC[C@@H]4[C@@]5(C)CC[C@H](OC(=O)C[N+](C)(C)C(C)C)C(C)(C)[C@@H]5CC[C@]43C)[C@@H]12.[Cl-].[Cl-]
Liver microsome [2]
  TIME: 0.0146 h
Liver microsome [3]
  Activity: 19.8 mV
Liver microsome [4]
  Activity: 217 mV
Liver microsome [5]
  Activity: 31.5 mV
Liver microsome [6]
  inhibition: Active
Liver microsome [7]
  Activity: 30.3 mV

## C=C(C)[C@@H]1CC[C@]2(COC(=O)C[n+]3ccc(N(C)C)cc3)CC[C@]3(C)[C@H](CC[C@@H]4[C@@]5(C)CC[C@H](OC(=O)C[n+]6ccc(N(C)C)cc6)C(C)(C)[C@@H]5CC[C@]43C)[C@@H]12.[Cl-].[Cl-]
Liver microsome [8]
  Activity: 25.2 mV
Liver microsome [9]
  Activity: 28.4 mV
Liver microsome [10]
  Activity: 209 mV

## C=C(C)[C@@H]1CC[C@]2(COC(=O)CC[n+]3ccc(N(C)C)cc3)CC[C@]3(C)[C@H](CC[C@@H]4[C@@]5(C)CC[C@H](OC(=O)CC[n+]6ccc(N(C)C)cc6)C(C)(C)[C@@H]5CC[C@]43C)[C@@H]12.[Cl-].[Cl-]
Liver microsome [11]
  Activity: 26.2 mV
Hs-578T
  inhibition: Active
Liver microsome [12]
  Activity: 206 mV
Liver microsome [13]
  TIME: 0.00983 h
